Data reported in publication PMC8458252 (Circulation. Heart failure, 2021).

Experiments:
[1] = Plasma pharmacokinetics after single oral dose in HFrEF patients; assay type: in vivo, human
Outline: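 After a single oral liquid dose (10, 30 or 90 mg) in fasted HFrEF patients, plasma was drawn pre-dose and at 5, 15, 30, 45, 90 and 120 min on Day 1, and again on Day 5. Parameters: AUC 0–2 h, Cmax, Tmax, lag time. Half-life was estimated from Day 5 levels relative to peak. Data analysed by two-way repeated-measures ANOVA.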

[2] = test system: HFrEF patients; assay: Supine and orthostatic blood pressure and heart rate in HFrEF patients; assay type: in vivo, human
Outline: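 Fasted HFrEF patients were randomised 3:1 to one oral liquid dose (10, 30 or 90 mg) or placebo. Supine BP and HR were taken by automated cuff every 10 min from 30 min pre-dose to 120 min post-dose, then every 30 min to 5 h. Orthostatic readings were taken at 60 ± 5 and 240 ± 15 min and on Day 5, after 1, 3 and 5 min standing. Time course versus placebo by ANCOVA; orthostatic change by ANOVA.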

[3] = test system: HFrEF patients; assay: Echo-Doppler hemodynamics, baseline versus 2 hours post-dose, in HFrEF patients; assay type: in vivo, human
Outline: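 Single oral dose (10, 30 or 90 mg, or placebo; randomised 3:1; n=9/dose) in fasted HFrEF patients. Transthoracic 2D Doppler echo at baseline and 120 ± 15 min, read blinded in a core lab. Cuff BP/HR taken at imaging. Outputs: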

[4] = test system: HFrEF patients; assay: Tolerability / adverse events in HFrEF patients; assay type: in vivo, human
Outline: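 In a blinded, placebo-controlled study, stable HFrEF patients on guideline therapy were randomised 3:1 in sequential cohorts. Each received one oral liquid dose (10, 30 or 90 mg) or placebo after an ≥8 h fast. Monitoring ran 5 h post-dose, with a follow-up visit on Day 5 ± 1 (exam, ECG, blood and urine labs). Adverse events were recorded at each visit per protocol.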

[5] = test system: HFrEF patients; assay: 12-lead ECG QTc and Holter arrhythmia monitoring in HFrEF patients; assay type: in vivo, human
Outline: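 HFrEF patients fasted ≥8 h took one oral liquid dose of test compound (10, 30 or 90 mg) or placebo, randomised 3:1. 12-lead ECG at baseline, 120 ± 15 min post-dose and Day 5 ± 1. Continuous bedside telemetry plus Holter recording. Holter gave hourly supraventricular and ventricular runs and ectopic-beat burden versus pre-dose.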

[6] = test system: plasma cGMP and cAMP levels; assay: Plasma cAMP and cGMP by LC/MS/MS in HFrEF patients; assay type: in vivo, human; details: baseline versus 2 hours after dosing
Outline: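 HFrEF patients received one oral dose of test compound (10, 30 or 90 mg) or placebo. Plasma was sampled at baseline and 2 h post-dose and stored frozen. cAMP and cGMP were measured by a validated LC/MS/MS method with quantitation limits of 20 to 5000 […].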

[7] = test system: PDE1A; details: read-out: IC50 for PDE1A; cited from earlier work
[8] = test system: PDE1C; details: read-out: IC50 for PDE1C; cited from earlier work
[9] = test system: PDE3; details: cited from earlier work
[10] = test system: PDE5; details: cited from earlier work
[11] = test system: PDE1; details: cited from earlier work
[12] = test system: rats; details: cited from earlier work

## CN1C(=O)c2c(nn(Cc3ccc(-c4cccc(F)n4)cc3)c2Nc2ccccc2)N2C1=N[C@@H]1CCC[C@@H]12 [ITI-214]
[1]; after five days, at each dose
  drug level as % of peak concentration: 2-3%
[1]; after oral dosing
  time at which peak concentration was achieved: ≤ 45 min
[1]; human, plasma, oral
  half-life: ~22 h
[1]; human, plasma, po, 90 mg
  Tmax: 0.75 to 1.1 h
[2]; over 2 hours post-dose, each dose
  diastolic BP change: declined
[2]; single oral dose 10-90 mg
  increase in heart rate: 5-9 bpm
[2]; upon standing
  orthostatic SBP changes versus placebo: No SBP changes were significantly different
[3]; 10 mg, baseline to 120 minutes
  median change in PWRi (mean LV power index): 0.018 (IQR 0.122) Watts/mL^2·10^4
  median rise in cardiac output: 0.717 L/min
[3]; 30 mg
  E/E’: small rise
[3]; 30 mg, baseline to 120 minutes
  change in systemic vascular resistance: −564 dynes·s/cm^−5
  median change in PWRi (mean LV power index): 0.143 (IQR 0.154) Watts/mL^2·10^4
  median rise in cardiac output: 0.830 L/min
[3]; 90 mg, baseline to 120 minutes
  change in systemic vascular resistance: −370 dynes·s/cm^−5
  median change in PWRi (mean LV power index): 0.083 (IQR 0.126) Watts/mL^2·10^4
  median rise in cardiac output: 0.666 L/min
[3]; 90 mg, pre versus post dose
  percent increase in cardiac output: 18%
  percent increase in mPWRi: 33%
[3]; all doses
  total LV afterload (Ea): significantly reduced
[3]; baseline to 120 minutes
  end-diastolic volume: little effect
  isovolumic relaxation time: little effect
[4]; 27 subjects treated
  feeling hot, share of subjects: 7%
  headache, share of subjects: 7%
  hypotension, share of subjects: 11%
  orthostatic hypotension, share of subjects: 11%
  parosmia, share of subjects: 15%
  taste disorder, share of subjects: 7%
[4]; all ITI-214 doses
  subjects with mild adverse events: 11 of the 27 subjects
[4]; any time in the study
  serious adverse events: no serious adverse events
[4]; single dose
  tolerability: well-tolerated
[5]; 10 mg, 120 minutes post-dose versus baseline
  change in QTc: 1 ± 9 ms
[5]; 10 mg, Day 5 versus baseline
  change in QTc: -13 ± 17 ms
[5]; 30 mg, 120 minutes post-dose versus baseline
  change in QTc: -4 ± 18 ms
[5]; 30 mg, Day 5 versus baseline
  change in QTc: -19 ± 22 ms
[5]; 90 mg, 120 minutes post-dose versus baseline
  change in QTc: -4 ± 24 ms
[5]; 90 mg, Day 5 versus baseline
  change in QTc: -16 ± 19 ms
[5]; compared to pre-dosing
  arrhythmia outcomes (Holter): no clinical change
[6]
  plasma cAMP level: did not significantly change
  plasma cGMP level: did not significantly change
[7]
  IC50: 0.035 nM
[8]
  IC50: 0.035 nM
[9]
  selectivity for PDE1 over PDE3: 94,000 fold
[10]
  selectivity for PDE1 over PDE5: 19,000 fold
[11]; versus LuAF41228 and LuAF58027
  potency relative to either Lu-compound (more potent): > 1000 x

## CCC(CC)Nc1ncnc2c(OC)c(OC)ccc12 [LuAF41228]
[12]
  lowering of blood pressure: ≥ 15 mmHg

## CCOC(=O)C1=C[C@]2(CC)CCCN3CCc4c(n1c1ccccc41)[C@@H]32 [vinpocetine, reference compound]
[11]
  PDE1 inhibitor potency relative to ITI-214 (less potent): < 10^6
